Data taken from ChEMBL document CHEMBL3526053, “Species-dependent uptake of glycylsarcosine but not oseltamivir in Pichia pastoris expressing the rat, mouse, and human intestinal peptide transporter PEPT1” (Drug Metab Dispos, 2012).

Tests used:
Assay type in all cases: ADME
PEPT1 [1] = target: T1, PEPT1 (Mus musculus, UniProt Q9JIP7); assay: Drug uptake in Pichia pastoris GS115 expressing mouse recombinant PEPT1 at 5 uM after 30 mins by dual-channel liquid scintillation counting analysis relative to vector control; settings: read-out: FC
T1 sequence (Q9JIP7 whole entry): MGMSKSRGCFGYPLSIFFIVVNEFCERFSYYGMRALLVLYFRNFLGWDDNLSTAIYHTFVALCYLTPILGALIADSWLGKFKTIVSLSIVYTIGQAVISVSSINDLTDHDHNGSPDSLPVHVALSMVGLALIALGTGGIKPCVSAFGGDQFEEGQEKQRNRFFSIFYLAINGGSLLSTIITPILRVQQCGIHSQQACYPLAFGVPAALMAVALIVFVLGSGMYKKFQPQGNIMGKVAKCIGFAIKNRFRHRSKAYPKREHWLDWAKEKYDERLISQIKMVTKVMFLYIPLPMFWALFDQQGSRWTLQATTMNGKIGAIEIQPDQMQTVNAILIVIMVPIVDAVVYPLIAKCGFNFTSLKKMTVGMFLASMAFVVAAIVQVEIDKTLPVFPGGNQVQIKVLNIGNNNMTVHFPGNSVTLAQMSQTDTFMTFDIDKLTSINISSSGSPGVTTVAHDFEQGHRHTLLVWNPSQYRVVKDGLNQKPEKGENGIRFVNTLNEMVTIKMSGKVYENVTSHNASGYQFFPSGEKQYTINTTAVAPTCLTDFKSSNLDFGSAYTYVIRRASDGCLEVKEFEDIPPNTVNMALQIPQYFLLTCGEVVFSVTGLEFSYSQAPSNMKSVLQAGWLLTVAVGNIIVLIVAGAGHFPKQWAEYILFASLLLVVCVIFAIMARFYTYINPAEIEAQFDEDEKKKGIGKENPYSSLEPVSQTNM
How it was run: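 5.0 µM radiolabelled substrate ([3H]GlySar or [14C]oseltamivir) is incubated 30 min at 24°C with induced transformants in 100 mM potassium phosphate pH 6.5. Cell-associated radioactivity is counted by scintillation after standing 24 h and normalised to OD600. Results are compared with pPIC3.5K vector-alone cells. Mean ± SE (n=6).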

PEPT1 [2] = target: T1, PEPT1; assay: Drug uptake in Pichia pastoris GS115 expressing mouse recombinant PEPT1 at 5 uM after 30s by dual-channel liquid scintillation counting analysis relative to vector control; settings: read-out: FC
How it was run: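 5.0 µM radiolabelled substrate uptake for 30 s at 24°C in pH 6.5 phosphate buffer by induced transformants. Radioactivity is counted by liquid scintillation and normalised to OD600. Results are compared with pPIC3.5K vector-alone cells. Mean ± SE (n=6).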

[3] = target: T2, Solute carrier family 15 member 1 (Mus musculus, UniProt Q9JIP7); assay: Drug uptake in Pichia pastoris GS115 expressing mouse recombinant PEPT1 at 5 uM after 30s by dual-channel liquid scintillation counting analysis in presence of TEA relative to control; settings: 0.5 min
T2 sequence (Q9JIP7 whole entry): T1 sequence (Q9JIP7 whole entry)
How it was run: (§1)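 [3H]GlySar 5.0 µM final, 30-s uptake at 24°C in 100 mM potassium phosphate pH 6.5, with or without a potential inhibitor at 10 mM. Cells are methanol-induced transformants. Values are vector-subtracted and expressed as percent of buffer control. Mean ± SE (n=3). ANOVA with Dunnett's test.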

[4] = target: T3, Solute carrier family 15 member 1 (Homo sapiens, UniProt P46059); assay: Drug uptake in Pichia pastoris GS115 expressing human recombinant PEPT1 at 5 uM after 30s by dual-channel liquid scintillation counting analysis in presence of acyclovir relative to control; settings: 0.5 min; how it was run: as §1
T3 sequence (P46059 whole entry): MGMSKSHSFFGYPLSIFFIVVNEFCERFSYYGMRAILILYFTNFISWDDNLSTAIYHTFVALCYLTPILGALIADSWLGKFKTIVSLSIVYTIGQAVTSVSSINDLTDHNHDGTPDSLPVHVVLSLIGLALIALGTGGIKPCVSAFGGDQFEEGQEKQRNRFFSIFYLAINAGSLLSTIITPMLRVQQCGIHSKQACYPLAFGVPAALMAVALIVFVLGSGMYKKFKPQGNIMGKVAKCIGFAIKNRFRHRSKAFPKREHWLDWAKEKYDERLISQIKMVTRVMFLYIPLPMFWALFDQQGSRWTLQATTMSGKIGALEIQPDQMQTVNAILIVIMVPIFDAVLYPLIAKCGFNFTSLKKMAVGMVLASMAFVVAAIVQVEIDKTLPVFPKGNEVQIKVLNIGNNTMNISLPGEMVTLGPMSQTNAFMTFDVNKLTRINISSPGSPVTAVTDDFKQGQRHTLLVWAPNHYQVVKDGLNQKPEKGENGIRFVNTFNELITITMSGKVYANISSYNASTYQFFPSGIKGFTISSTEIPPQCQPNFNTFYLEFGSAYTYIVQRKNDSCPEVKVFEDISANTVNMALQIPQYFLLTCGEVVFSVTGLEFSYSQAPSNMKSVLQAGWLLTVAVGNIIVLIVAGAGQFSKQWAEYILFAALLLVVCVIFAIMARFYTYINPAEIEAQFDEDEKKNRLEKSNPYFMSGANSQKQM

[5] = target: T2, Solute carrier family 15 member 1; assay: Drug uptake in Pichia pastoris GS115 expressing mouse recombinant PEPT1 at 5 uM after 30s by dual-channel liquid scintillation counting analysis in presence of SITS relative to control; settings: 0.5 min; how it was run: as §1
[6] = target: T2, Solute carrier family 15 member 1; assay: Drug uptake in Pichia pastoris GS115 expressing mouse recombinant PEPT1 at 5 uM after 30s by dual-channel liquid scintillation counting analysis in presence of cephalothin relative to control; settings: 0.5 min; how it was run: as §1

uptake ratio at 0.5 h, 5 µM (PEPT1 [1]): 100
uptake ratio at 0.5 min, 5 µM (PEPT1 [2]): 61
Drug uptake [3]: 83.7%
Drug uptake [4]: 114%
Drug uptake [5]: 86.1%
Drug uptake [6]: 85%
SMILES: [3H]C(C(=O)O)N(C)C(=O)CN (stereo unspecified)
